Assay outcomes from PubChem.
Shown is part of a subset that was picked to be rich in hits.
XBP1 UPR activ: activators of adaptive XBP1 UPR arm, primary screen, cell-based, CHO-XBP1 luciferase reporter, luminescence, uHTS | IRE1-XBP1 UPR activation; percent of tunicamycin response, DMSO as zero | activation, % at 20 µM | 330,000 tested, 0.33% active | AID 463104, 2010;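 active = versus positive control, 20 µM dose yields 30% or more activation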;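 note: 100% = tunicamycin at 10 µg/mL and 0% = DMSO only wells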
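Material: IRE1-XBP1 luciferase reporter CHO line / Quantity: one thousand reporter cells per well / Buffer or medium: F12 with 10% serum / Compound: 20 µM single concentration, DMSO 1% / Times: 6 h treatment, 37 °C / Detection: Steady-Glo luciferase glow luminescence, 10 min after reagent addition / Benchmarks: tunicamycin high, DMSO low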
CHOP inh: inhibitors of CHOP promoter induction, primary screen, cell-based, unfolded protein response, luciferase reporter; CHO-K1 CHOP-promoter luciferase, tunicamycin-induced, 15-18 h; inhibition, % at 10 µM; 220,000 tested, 3.8% active; AID 2732, 2010;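 active = compounds that reduced the stress-induced luciferase reporter signal by more than about 70% of percent inhibition, limit read from the data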;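 note: 0% = tunicamycin plus vehicle and 100% = wells without tunicamycin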
697 NFkB inh: inhibitors of PMA/ionomycin-induced NF-kB reporter, 697 cells, primary screen, B-cell NF-kB inhibitor project, cell-based, luminescence, uHTS. 697 B-cell NF-kB luciferase reporter, 16 h. inhibition, % at 4 µM. 330,000 tested, 0.33% active. AID 435022, 2010; in the data active = inhibition above about 35%
CHOP UPR activ: activators of apoptotic CHOP UPR arm, primary screen, cell-based, CHO-CHOP luciferase reporter, luminescence, uHTS; UPR activation; percent of tunicamycin response over DMSO baseline; activation, % at 10 µM; 330,000 tested, 0.34% active; AID 449763, 2010;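 active = at 10 µM dose, activation of 40% or more, normalized to positive control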;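 note: 100% = tunicamycin at 10 µg/mL and 0% = DMSO alone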
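System: CHO-CHOP luciferase reporter cell line | Buffer or medium: F12 medium containing 10% fetal bovine serum | Doses: One dose, 10 µM in 0.5% DMSO | Times: 6 h compound exposure at 37 °C after overnight seeding | Signal: Luciferase luminescence | Read-out: % activation vs tunicamycin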
Jurkat NFkB inh: inhibitors of induced NF-kB luciferase reporter, primary screen, TCR NF-kB activation inhibitor project, cell-based, luminescence, uHTS; Jurkat, PMA/ionomycin-induced NF-kB luciferase reporter; inhibition, % at 4 µM; 330,000 tested, 0.53% active; AID 435003, 2010; in the data active = inhibition above about 50%
CHOP inh conf: retest of CHOP induction inhibitors, confirmation, cell-based | shares compounds with CHOP inh | CHO-CHOP promoter luciferase reporter, tunicamycin-induced, luminescence | inhibition, % at 10 µM | 2,100 tested, 45% active;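 active = mean of three repeat readings of reporter signal inhibition above a set limit, cut at about 70% in these data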;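 note: 0% = tunicamycin plus vehicle and 100% = wells lacking tunicamycin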
An asterisk follows results filed as active.

O=C(COC(=O)c1n[nH]c(=O)c2ccccc12)c1ccc(Br)cc1 was read as XBP1 UPR activ -1.6, CHOP inh 103.8*, 697 NFkB inh 27.8, CHOP UPR activ 1.3, Jurkat NFkB inh 14.8 and CHOP inh conf -70.2.
`CCCCN(C(=O)C1CC(=O)N(Cc2ccc(C)cc2)C1)c1c(N)n(CCCC)c(=O)[nH]c1=O` (configuration not stated) gave XBP1 UPR activ -1.3, 697 NFkB inh -2.0, CHOP UPR activ 1.2 and Jurkat NFkB inh -0.6.
For CN(C(=S)NC(=O)Cc1ccccc1)c1ccccc1 the results were XBP1 UPR activ 0.6, CHOP inh -22.7, 697 NFkB inh 2.9, CHOP UPR activ 1.8 and Jurkat NFkB inh -4.5.
For Cc1csc(NC(=O)CSc2nnc3c4ccccc4nc(C(C)(C)C)n23)n1 the results were XBP1 UPR activ -2.5, CHOP inh 105.4*, 697 NFkB inh -49.3, CHOP UPR activ 0.2, Jurkat NFkB inh 47.1 and CHOP inh conf 124.8*.
`CC(=O)Nc1ccc(NC(=O)c2cc(=O)c3cc(C)c(C)cc3o2)cc1` gave XBP1 UPR activ 3.8, 697 NFkB inh -5.8, CHOP UPR activ 0.0 and Jurkat NFkB inh -28.1.
Cc1ccc2[nH]c3c(c2c1)CCCC3=O was read as XBP1 UPR activ 5.2, CHOP inh 15.9, 697 NFkB inh 10.5, CHOP UPR activ 0.0 and Jurkat NFkB inh -6.9.
For COc1ccc(CNC(=O)CCCn2nc([N+](=O)[O-])cc2C)cc1 the results were XBP1 UPR activ -2.5, CHOP inh 3.5, 697 NFkB inh 4.9, CHOP UPR activ -1.2 and Jurkat NFkB inh 2.1.
For COc1ccc(CNC(=O)CN(Cc2ccc(OC)cc2)C(=O)CCC(=O)Nc2nccs2)cc1 the results were XBP1 UPR activ -3.1, 697 NFkB inh 19.1, CHOP UPR activ -1.7 and Jurkat NFkB inh -8.1.
`CCCn1c(=O)c(C(=O)NNS(=O)(=O)c2ccc(Cl)cc2)c(O)c2ccccc21` gave XBP1 UPR activ -3.4, CHOP inh 106.9*, 697 NFkB inh 27.5, CHOP UPR activ -1.3, Jurkat NFkB inh -2.8 and CHOP inh conf -10.4.
O=C(CCl)Nc1cn(-c2ccccc2)nc1-c1ccccc1 was read as XBP1 UPR activ -4.7, CHOP inh 106.8*, 697 NFkB inh -16.7, CHOP UPR activ 5.9, Jurkat NFkB inh 6.4 and CHOP inh conf 105.7*.
For c1ccc(-c2nnc(SCc3nnc(-c4cccs4)o3)o2)cc1 the results were XBP1 UPR activ -4.3, CHOP inh 24.0, 697 NFkB inh 6.4, CHOP UPR activ -0.1 and Jurkat NFkB inh 4.5.
`O=C(NCC1CCCO1)c1ccc2c(=O)n(Cc3cccc(Br)c3)c(=S)[nH]c2c1` (configuration not stated) gave XBP1 UPR activ 4.8, CHOP inh 106.7*, 697 NFkB inh -1.9, CHOP UPR activ -1.4, Jurkat NFkB inh 1.0 and CHOP inh conf -13.9.
`O=C(COc1ccc(Cl)cc1)Nc1nnc(-c2ccco2)o1` gave XBP1 UPR activ -0.2, CHOP inh 0.3, 697 NFkB inh 27.6, CHOP UPR activ 2.4 and Jurkat NFkB inh 3.8.
Cc1ccc(C(=O)Nc2nc3ccccc3c(=O)s2)cc1 was read as XBP1 UPR activ -4.7, CHOP inh 102.4*, 697 NFkB inh -83.3, CHOP UPR activ 0.1, Jurkat NFkB inh -51.7 and CHOP inh conf 10.7.
`O=C(N/N=C/c1ccc([N+](=O)[O-])s1)c1cccc(Br)c1` gave XBP1 UPR activ 1.0, CHOP inh 97.3*, 697 NFkB inh -0.3, CHOP UPR activ -1.6, Jurkat NFkB inh 9.7 and CHOP inh conf 61.2.
Cn1c(=O)c(C(=O)Nc2ccccc2S(N)(=O)=O)c(O)c2ccccc21 was read as XBP1 UPR activ -0.5, CHOP inh 56.4, 697 NFkB inh -89.5, CHOP UPR activ 1.4 and Jurkat NFkB inh 6.8.
For Cc1ccc(NC(=O)c2cc(NC(=O)c3ccco3)ccc2N2CCCCC2)cc1 the results were XBP1 UPR activ 2.9, CHOP inh 99.8*, 697 NFkB inh 11.7, CHOP UPR activ -0.5, Jurkat NFkB inh -1.2 and CHOP inh conf 87.5*.
`CCOC(=O)N1CCC(n2c(=S)[nH]c3cc(OCC)c(OCC)cc3c2=O)CC1` gave XBP1 UPR activ 24.4, CHOP inh 101.0*, 697 NFkB inh 7.4, CHOP UPR activ 16.4, Jurkat NFkB inh 15.8 and CHOP inh conf 98.0*.
For O=C(CSc1nc2ccsc2c(=O)n1CC1CCC(C(=O)O)CC1)c1ccc(Cl)cc1 (configuration not stated) the results were XBP1 UPR activ -6.4, CHOP inh 101.9*, 697 NFkB inh 16.3, CHOP UPR activ -0.7, Jurkat NFkB inh -11.6 and CHOP inh conf -33.6.
For C/C(=N\Nc1nc2ccccc2[nH]1)c1ccc([N+](=O)[O-])cc1 the results were XBP1 UPR activ 5.1, CHOP inh 102.3*, 697 NFkB inh -7.5, CHOP UPR activ 2.3, Jurkat NFkB inh -4.1 and CHOP inh conf 26.4.
CC(C)(C)c1nnc(N/N=C/c2cc(Br)ccc2O)n(N)c1=O was read as CHOP inh 106.5* and CHOP inh conf 117.5*.
Screening COc1ccc(NC(=O)c2oc3ccccc3c2NC(=O)C(C)(C)C)cc1 returned XBP1 UPR activ 6.9, CHOP inh 103.4*, 697 NFkB inh 8.0, CHOP UPR activ 0.2, Jurkat NFkB inh -1.9 and CHOP inh conf 13.5.
`Cc1ccc(Nc2nc(N)c([N+](=O)[O-])c(NCc3ccccc3)n2)cc1` gave XBP1 UPR activ 16.5, CHOP inh 103.8*, 697 NFkB inh 6.4, CHOP UPR activ 2.0, Jurkat NFkB inh 9.2 and CHOP inh conf 35.1.
CC(=O)C1=C(C)NC(SCC(N)=O)=C(C#N)C1CC(C)C (configuration not stated) was read as XBP1 UPR activ -2.0, CHOP inh 22.5, 697 NFkB inh -2.7, CHOP UPR activ -2.3 and Jurkat NFkB inh -7.3.
CN1C(=O)/C(=C/c2ccccc2F)Sc2ccc(C(=O)NCC3CCCO3)cc21 (configuration not stated) was read as XBP1 UPR activ -1.6, 697 NFkB inh -4.0, CHOP UPR activ 0.4 and Jurkat NFkB inh 12.8.
For Cc1ccccc1CCN(C(=O)Cn1nnc2ccccc21)C(C(=O)NC(C)(C)C)c1ccsc1 (configuration not stated) the results were XBP1 UPR activ -0.3, CHOP inh 98.3*, 697 NFkB inh 6.1, CHOP UPR activ 1.5, Jurkat NFkB inh 6.3 and CHOP inh conf -15.6.
